This is an account of results in ChEMBL document CHEMBL1141852, “Two auronols from Pseudolarix amabilis” (1999).

The test system of experiment [1] is Trichophyton mentagrophytes. The experiment in a line: Antimicrobial activity against Trichophyton mentagrophytes. It is filed as functional. An outline of the steps: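 Microdilution in 96-well plates. The Trichophyton mentagrophytes inoculum was spores scraped from fungal growth into Mycophil broth. Pure compounds were tested at final 50 down to 0.20 µg/mL in twofold steps. Incubation was at 30 or 37 °C. MIC was taken as the lowest concentration inhibiting at least 80% of growth.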

In experiment [2] the test system is Candida albicans. Briefly: Antimicrobial activity against Candida albicans. Type of experiment: functional. An outline of the steps: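 Broth microdilution in 96-well plates. Inoculum was a 24 h Candida albicans culture diluted in Sabouraud dextrose broth. Incubation was at 30 or 37 °C. MIC was taken as the lowest concentration giving at least 80% growth inhibition.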

Broadly, the MIC is the lowest concentration that inhibits growth of the organism. The MFC is the smallest concentration meeting the test's criterion for killing the fungus. A low value points to more potent killing.

SMILES strings stand for the structures. Converted amounts (≈) assume the structure as drawn. The source made the active and inactive calls.

`COC(=O)C1=CC[C@@]23CC[C@@H]([C@@](C)(/C=C/C=C(\C)C(=O)O[C@@H]4O[C@H](CO)[C@@H](O)[C@H](O)[C@H]4O)OC2=O)[C@@]3(OC(C)=O)CC1`: the outcome in experiment [1] and in experiment [2] was inactive.

Consider `CC(=O)O[C@]12CCC(C)=CC[C@]13CC[C@H]2[C@@](C)(/C=C/C=C(\C)C(=O)O[C@@H]1O[C@H](CO)[C@@H](O)[C@H](O)[C@H]1O)OC3=O`, for which the outcome in experiment [1] and in experiment [2] was inactive. As for `COc1c(O)cc(CC2(O)Oc3cc(O)cc(O)c3C2=O)cc1O` (configuration not stated), the result in experiment [1] and in experiment [2] was inactive.

Take `C/C(=C\C=C\[C@@]1(C)OC(=O)[C@]23CC=C(C(=O)O)CC[C@]2(O)[C@H]1CC3)C(=O)O`: the outcome in experiment [1] and in experiment [2] was inactive. In the case of `O=c1c(O)c(-c2cc(O)c(O)c(O)c2)oc2cc(O)cc(O)c12` [MYRICETIN], the minimal inhibitory concentration (MIC) in experiment [1] is 50 µg/mL (≈ 157 µM). For the compound `COC(=O)C1=CC[C@@]23CC[C@@H]([C@@](C)(/C=C/C=C(\C)C(=O)O)OC2=O)[C@@]3(OC(C)=O)CC1` [PSEUDOLARIC ACID B], in experiment [2], the MFC was 6.25 µg/mL (≈ 14.5 µM) and 3.12 µg/mL (≈ 7.23 µM) was the least that counted as inhibitory (MIC). For `COC(=O)C1=CC[C@@]23CC[C@@H]([C@@](C)(/C=C/C=C(\C)C(=O)O)OC2=O)[C@@]3(O)CC1`, the outcome in experiment [1] and in experiment [2] was inactive. Regarding `C[C@@H]1[C@H](O)[C@@H](C)/C=C/C=C/C=C/C=C/C=C/C=C/C=C/[C@H](O[C@@H]2O[C@H](C)[C@@H](O)[C@H](N)[C@@H]2O)C[C@@H]2O[C@](O)(C[C@@H](O)C[C@@H](O)[C@H](O)CC[C@@H](O)C[C@@H](O)CC(=O)O[C@H]1C)C[C@H](O)[C@H]2C(=O)O` [AMPHOTERICIN B], the outcome in experiment [1] was inactive. This compound gave a minimum fungicidal concentration (MFC) in experiment [2] of 0.39 µg/mL (≈ 0.422 µM).

With `O=C1c2c(O)cc(O)cc2OC1(O)Cc1cc(O)c(O)c(O)c1` (configuration not stated), the outcome in experiment [1] and in experiment [2] was inactive.
